Assay results: article PMC9322450 (Angewandte Chemie (International ed. in English), 2022)

Assays:
[1] = assay type: in vitro ADME, mouse
In short: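 Mouse epidermis punches (C57BL/6-type, ≈6 mm diameter, 1 mm thick) incubated with test compound at 4.85 μM in PBS for 24 h. Supernatant sampled over time, diluted 100-fold, added to a group-I S. aureus agr YFP reporter strain making native AIP. Fluorescence normalized to vehicle (100%) and media (0%) controls, n=3 independent experiments; remaining active compound estimated from an earlier dose-response curve.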

S. aureus = test: murine open-wound model of S. aureus infection; assay type: in vivo, mouse; conditions: even at relatively high concentrations (e.g. 10 μM)

## AIP-III D4A
[1]; after 24 h with mouse tissue in PBS, start 4.85 μM
  loss of active compound: ~ 95%
[1]; control without tissue, 24 hr
  loss of inhibitory activity in the absence of mouse tissue: no loss of inhibitory activity
[1]; tissue sample heat treated at 80 °C for 15 min before addition of compound
  loss of activity with heat-treated tissue: loss of activity could be prevented
S. aureus
  benefit on wound healing: only a limited benefit on wound healing
